Calls of active or inactive are those of the source. The calls are words filed in the database; no cut-off is given here.
Legend:
INS1 [1] = test: Protection against tunicamycin induced endoplasmic reticulum stress in rat INS-1 cells assessed as increase in cell viability at 5 uM after 72 hrs by CellTiter-Glo assay; assay type: functional, cell-based
INS1 [2] = test: Reversal of tunicamycin-induced suppression of INS1 mRNA levels in rat INS-1 cells at 20 uM after 24 hrs by qRT-PCR method; assay type: functional, cell-based
Procedure, shortened: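 INS-1 cells (4×10^5/well, 6-well plates) given Tm 0.1 µg/mL ± compound 20 µM or DMSO for 24 h. INS1, INS2, PDX1 and MafA mRNA measured by qRT-PCR with rat primers. Means of 3 replicate wells, representative of 3 independent experiments; SD.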

INS1 [3] = test: Protection against tunicamycin induced endoplasmic reticulum stress in rat INS-1 cells assessed as increase in cell viability at 20 uM after 24 hrs by live-cell phase-contrast image analysis; assay type: functional, cell-based
Procedure, shortened: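 INS-1 cells treated with or without Tm 0.1 µg/mL in the presence of compound 20 µM or DMSO for 24 h; live-cell phase-contrast images acquired at 10× magnification.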

INS1 [4] = test: Protection against tunicamycin induced endoplasmic reticulum stress in rat INS-1 cells assessed as increase in cell viability after 3 days by CellTiter-Glo assay relative to control; assay type: functional
Procedure, shortened: (§1)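 INS-1 cells at 3×10^3/well (384-well) co-treated with Tm 0.1 µg/mL and compound for 72 h; CellTiter-Glo ATP luminescence. Activity is % rescue, with Tm alone = 0% and DMSO without Tm = 100%. EC50 from ten 2-fold serial dilutions by curve fit; triplicate.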

Rattus norvegicus [5] = species: Rattus norvegicus; test: Inhibition of IRE1alpha in rat INS-1 cells assessed as suppression of tunicamycin induced spliced XBP1 mRNA levels at 20 uM after 4 to 24 hrs in by qRT-PCR method; assay type: cell-based
Procedure, shortened: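 Spliced XBP1 mRNA in INS-1 cells (4×10^5/well, 6-well plates) measured by qRT-PCR with splicing-specific primers after Tm 0.1 µg/mL ± compound 20 µM or DMSO for the indicated times. Expressed as fold-increase over untreated control; 3 replicate wells, representative of 3 experiments, SD.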

Beta-TC6 = test: Protection against tunicamycin induced endoplasmic reticulum stress in mouse BetaTC6 cells assessed as increase in cell viability after 72 hrs by MTT assay; assay type: functional, cell-based
Procedure, shortened: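 βTC6 cells (DMEM, 15% FBS) seeded at 3×10^3/well in 384-well plates with Tm 0.25 µg/mL ± compound or DMSO for 72 h. Viability by CellTiter-Glo (ATP luminescence) or MTT: 3 h with reagent at 37 °C, then 4 h with crystal-dissolving solution, absorbance at 570 nm. 3 replicate wells, 3 experiments.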

Rattus norvegicus [6] = species: Rattus norvegicus; test: Inhibition of IRE1alpha in rat INS-1 cells assessed as suppression of tunicamycin induced spliced XBP1 mRNA levels in at 20 uM after 4 to 24 hrs by agarose gel electrophoresis based RT-PCR method; assay type: cell-based
Procedure, shortened: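 Total XBP1 mRNA amplified by RT-PCR from INS-1 cells treated with Tm 0.1 µg/mL ± compound 20 µM or DMSO for the indicated times. Unspliced and spliced forms resolved on agarose gel; cyclophilin A as internal control. Representative of 3 independent experiments.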

INS1 [7] = test: Protection against tunicamycin induced endoplasmic reticulum stress in rat INS-1 cells assessed as increase in cell viability after 3 days by CellTiter-Glo assay; assay type: functional, cell-based; settings: INS1, 72 h; procedure, shortened: as §1
[8] = target: T1, Eukaryotic translation initiation factor 2-alpha kinase 3 (Rattus norvegicus) (UniProt Q9Z1Z1); test: Inhibition of PERK pathway in rat INS-1 cells assessed as reduction in tunicamycin induced CHOP mRNA levels at 20 uM after 2 to 24 hrs by qRT-PCR method; assay type: cell-based
T1 sequence (whole entry): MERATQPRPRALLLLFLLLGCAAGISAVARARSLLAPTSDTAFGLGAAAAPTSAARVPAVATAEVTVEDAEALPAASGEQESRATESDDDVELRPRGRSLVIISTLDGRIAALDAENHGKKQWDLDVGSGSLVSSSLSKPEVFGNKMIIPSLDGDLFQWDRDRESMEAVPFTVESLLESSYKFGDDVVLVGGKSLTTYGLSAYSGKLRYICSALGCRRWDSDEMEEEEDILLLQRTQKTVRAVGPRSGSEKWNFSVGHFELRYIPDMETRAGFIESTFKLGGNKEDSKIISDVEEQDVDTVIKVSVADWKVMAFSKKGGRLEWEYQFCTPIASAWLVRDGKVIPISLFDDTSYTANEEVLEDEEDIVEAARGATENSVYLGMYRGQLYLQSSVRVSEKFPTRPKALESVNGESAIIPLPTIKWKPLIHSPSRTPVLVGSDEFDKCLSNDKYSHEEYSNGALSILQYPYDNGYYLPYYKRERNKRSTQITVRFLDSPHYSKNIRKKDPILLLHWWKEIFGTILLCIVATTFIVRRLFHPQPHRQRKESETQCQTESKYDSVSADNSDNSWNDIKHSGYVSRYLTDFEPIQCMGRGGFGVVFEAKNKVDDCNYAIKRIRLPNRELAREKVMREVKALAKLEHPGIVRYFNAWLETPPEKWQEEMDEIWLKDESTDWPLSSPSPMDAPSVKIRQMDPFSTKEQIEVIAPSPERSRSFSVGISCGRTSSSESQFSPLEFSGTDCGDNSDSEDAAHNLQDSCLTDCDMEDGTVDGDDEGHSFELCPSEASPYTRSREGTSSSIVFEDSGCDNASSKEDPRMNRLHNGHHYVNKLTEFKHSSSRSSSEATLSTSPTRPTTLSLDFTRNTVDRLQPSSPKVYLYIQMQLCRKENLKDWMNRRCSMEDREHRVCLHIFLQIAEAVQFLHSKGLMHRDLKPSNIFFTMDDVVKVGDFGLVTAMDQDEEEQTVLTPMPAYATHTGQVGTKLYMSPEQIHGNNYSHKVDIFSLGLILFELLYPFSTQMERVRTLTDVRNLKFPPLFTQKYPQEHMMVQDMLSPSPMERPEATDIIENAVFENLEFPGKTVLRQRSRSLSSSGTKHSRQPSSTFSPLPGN
Procedure, shortened: (§2)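 ATF4 or CHOP mRNA measured by qRT-PCR in INS-1 cells treated with Tm 0.1 µg/mL ± compound 20 µM or DMSO for the indicated times. Expressed as fold-increase over untreated control; means of 3 replicate wells, representative of 3 independent experiments, SD.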

INS1 [9] = test: Suppression of tunicamycin impaired glucose-stimulated insulin secretion in rat INS-1 cells at 10 to 20 uM preincubated for 24 hrs followed by 25 mM glucose addition for 1 hr by ELISA; assay type: functional, cell-based
Procedure, shortened: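 INS-1 cells in 96-well plates given Tm 0.1 µg/mL plus compound for 24 h, preincubated 1 h in KRBH (pH 7.4, 2% BSA) with 2.5 mM glucose, then 1 h in 2.5 or 25 mM glucose. Secreted insulin by ELISA, corrected for total protein (Bradford); 2.5 mM glucose without Tm set to 1.0.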

Pancreatic beta cell = test: Decrease in tunicamycin induced apoptosis in human Beta cells assessed as […] insulin cells level at 10 uM after 48 hrs by TUNEL staining based confocal microscopy (reference value: 15%); assay type: functional; design: scale not given: the % may be the effect or the level left
[10] = target: T1, Eukaryotic translation initiation factor 2-alpha kinase 3 (Rattus norvegicus); test: Inhibition of PERK pathway in rat INS-1 cells assessed as reduction in tunicamycin induced ATF4 mRNA levels at 20 uM after 2 to 24 hrs by qRT-PCR method; assay type: cell-based; procedure, shortened: as §2

**Q.** What does the source list for `COc1ccc(CNc2nc(N3CCCCC3CO)nc3ccccc23)cc1` (racemic)?
**A.** Activity (INS1 [1]): Active; Activity (INS1 [2]): Active; Activity (INS1 [3]): Active; %max (INS1 [4]): 80.4%; inhibition (Rattus norvegicus [5]): Active; Activity (Beta-TC6): Dose-dependent effect; inhibition (Rattus norvegicus [6]): Active; EC50 (INS1 [7]): 560 nM; inhibition [8]: Active; Activity (INS1 [9]): Active; Activity (Pancreatic beta cell): 3.5%; inhibition [10]: Active
